The text below walks through data of PMC3399519 (European Journal of Medicinal Chemistry, 2011).

Entries after “also recorded” stand apart in the source; their conditions may differ.

Sequence of human recombinant PCAF HAT domain (Q92831 493-658): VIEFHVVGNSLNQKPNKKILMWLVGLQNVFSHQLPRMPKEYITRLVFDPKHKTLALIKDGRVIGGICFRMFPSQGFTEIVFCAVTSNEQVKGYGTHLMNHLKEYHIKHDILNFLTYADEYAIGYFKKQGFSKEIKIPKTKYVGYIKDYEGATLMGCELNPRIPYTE

In the first test the target is T1, Tip60 (Homo sapiens, UniProt Q92993). Briefly: Radioisotope-labeled histone acetyltransferase assay, Tip60. The test is classed as biochemical. Conditions: 200 µM compound.
T1 sequence (Q92993 whole entry): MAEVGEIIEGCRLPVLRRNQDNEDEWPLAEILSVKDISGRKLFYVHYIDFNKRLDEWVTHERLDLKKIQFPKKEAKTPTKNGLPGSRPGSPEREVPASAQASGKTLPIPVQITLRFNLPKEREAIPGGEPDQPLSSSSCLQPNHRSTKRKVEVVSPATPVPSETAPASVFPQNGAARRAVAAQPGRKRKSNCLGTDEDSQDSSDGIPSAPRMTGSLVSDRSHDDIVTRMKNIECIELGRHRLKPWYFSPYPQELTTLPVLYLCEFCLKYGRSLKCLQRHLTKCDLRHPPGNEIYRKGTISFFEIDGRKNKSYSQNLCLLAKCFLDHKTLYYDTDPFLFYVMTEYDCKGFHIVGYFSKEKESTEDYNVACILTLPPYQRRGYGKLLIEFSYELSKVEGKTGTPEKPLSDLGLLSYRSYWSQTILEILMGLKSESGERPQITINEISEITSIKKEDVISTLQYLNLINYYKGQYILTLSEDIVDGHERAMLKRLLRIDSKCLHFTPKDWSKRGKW
`CC(C)CCCC(C)CCOc1ccc(CCc2cccc(O)c2C(=O)O)cc1` (stereo not shown) [6a]: the “Tip60 inhibition (in words)” value is recorded as “also inhibited the Tip60 HAT activity”.

With `COCCOc1ccc(CCc2cccc(O)c2C(=O)O)cc1` [6b], the “Tip60 inhibition (in words)” value was “very weakly inhibit; also recorded: very poor inhibitors”.

`CCCCCOc1ccc(CCc2cccc(O)c2C(=O)O)cc1C(C)=O` [6c]: the “Tip60 inhibition (in words)” value is “also inhibited the Tip60 HAT activity”.

For `CCCCCOc1ccc(CCc2cccc(O)c2C(=O)O)cc1C(C)O` (stereo not shown) [6d], the “Tip60 inhibition (in words)” value is on record as “very weakly inhibit”.

With `CCCCCCCOc1ccc(CCc2cccc(O)c2C(=O)O)cc1C(C)=O` [6f], the “Tip60 inhibition (in words)” value is “also inhibited the Tip60 HAT activity”.

As for `CCCCCc1cccc(O)c1C(=O)O` [6h], the “Tip60 inhibition (in words)” value is “very poor inhibitors”.

Take `CCCCCCCCCCCCCCCc1cccc(O)c1C(=O)O` [16 (AA), 6-pentadecylsalicylic acid, reference compound]: the “Tip60 inhibition (in words)” value is “almost completely; also recorded: also inhibited the Tip60 HAT activity”.

Turning to `CCCCCCCCCCCCCC#Cc1ccccc1C(=O)OC` [compound 11], the “Tip60 inhibition (in words)” value is listed as “also inhibited the Tip60 HAT activity”.

As to `CCCCCCCCCCCCCCCc1ccccc1C(=O)O` [compound 12], the “Tip60 inhibition (in words)” value is “also inhibited the Tip60 HAT activity”.

Take `CCCCCCCCCCc1cccc(O)c1C(=O)O` [compound 17]: the “Tip60 inhibition (in words)” value is on record as “also inhibited the Tip60 HAT activity”.

For the molecule `CCCCCCCCCCCCCCCc1cc(O)cc(O)c1C(=O)O` [compound 18], the “Tip60 inhibition (in words)” value was “also inhibited the Tip60 HAT activity”.

For the molecule `CCCCCCCCCCc1cc(O)cc(O)c1C(=O)O` [compound 19], the “Tip60 inhibition (in words)” value is reported as “also inhibited the Tip60 HAT activity”.

In the case of `CCCCCCCc1ccc(CCc2cccc(O)c2C(=O)O)cc1` [compound 20], the “Tip60 inhibition (in words)” value was “also inhibited the Tip60 HAT activity”.

For `CCCCCOc1ccc(/C=C\c2cccc(O)c2C(=O)O)cc1` [compound 21], the “Tip60 inhibition (in words)” value is listed as “also inhibited the Tip60 HAT activity”.

Turning to `CCCCCOc1ccc(CCc2cccc(O)c2C(=O)O)cc1` [compound 24], the “Tip60 inhibition (in words)” value is “also inhibited the Tip60 HAT activity”.

Consider `CCCCCCCCCCCCCCOc1ccc(CCc2cccc(O)c2C(=O)O)cc1` [compound 25], for which the “Tip60 inhibition (in words)” value is recorded as “only modest inhibitory activity; also recorded: also inhibited the Tip60 HAT activity”.

Still in this test, the particulars now being: read-out: inhibition of Tip60 activity.
In the case of `CCCCCCCCCCCCCCCc1cccc(O)c1C(=O)O` [16 (AA), 6-pentadecylsalicylic acid, reference compound], the inhibition (in general, the relative decrease from the control value, in per cent) at 200 µM was > 76%.

The test is the same for the next values; noted with them: read-out: inhibition of Tip60 activity, 200 µM compound; 100 nM Tip60, 10 µM Ac-CoA, 100 µM H4-20.
Regarding `CCCCCCCc1ccc(CCc2cccc(O)c2C(=O)O)cc1` [compound 20], the inhibition at 200 µM is > 76%.

The test is the same for the next values; noted with them: recombinant enzyme inhibition assays.
As to `CCCCCCCCCCCCCCCc1cc(O)cc(O)c1C(=O)O` [compound 18], the “selectivity for Tip60 in comparison with PCAF and p300” value (“selectivity for Tip60 in comparison” for short) is “selective for Tip60”.

On to `CCCCCCCCCCc1cc(O)cc(O)c1C(=O)O` [compound 19], for which the “selectivity for Tip60 in comparison” value is reported as “selective for Tip60”.

Regarding `CCCCCOc1ccc(/C=C\c2cccc(O)c2C(=O)O)cc1` [compound 21], the “selectivity for Tip60 in comparison” value was “selective for Tip60”.

A further test addresses T2, human recombinant p300 HAT domain (Homo sapiens, UniProt Q09472).
T2 sequence (Q09472 1287-1663 limits assumed): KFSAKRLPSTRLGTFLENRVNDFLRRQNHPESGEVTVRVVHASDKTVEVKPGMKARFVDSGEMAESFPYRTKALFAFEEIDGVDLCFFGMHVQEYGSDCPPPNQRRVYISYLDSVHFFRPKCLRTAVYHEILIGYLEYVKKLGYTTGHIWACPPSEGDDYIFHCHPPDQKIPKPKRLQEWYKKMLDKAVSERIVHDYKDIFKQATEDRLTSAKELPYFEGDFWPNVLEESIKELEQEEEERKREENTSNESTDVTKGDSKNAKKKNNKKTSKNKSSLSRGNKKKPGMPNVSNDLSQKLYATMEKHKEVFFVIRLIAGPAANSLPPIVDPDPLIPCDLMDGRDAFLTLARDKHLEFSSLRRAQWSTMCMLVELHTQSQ
Put plainly: Radioisotope-labeled histone acetyltransferase assay, p300. The test is classed as biochemical. Conditions: 200 µM compound.
Take `CCCCCCCc1ccc(CCc2cccc(O)c2C(=O)O)cc1` [compound 20]: the “effect on p300 activity (in words)” value is on record as “no inhibitory impact; also recorded: no observable inhibitory effect”.

Another test has as its target human recombinant PCAF HAT domain (Homo sapiens, UniProt Q92831). Put plainly: Radioisotope-labeled histone acetyltransferase assay, PCAF. The test is classed as biochemical. The conditions noted are these: 200 µM compound.
With `CCCCCCCc1ccc(CCc2cccc(O)c2C(=O)O)cc1` [compound 20], the “effect on PCAF activity (in words)” value was “no inhibitory impact; also recorded: no observable inhibitory effect”.

Turning to `CCCCCOc1ccc(/C=C\c2cccc(O)c2C(=O)O)cc1` [compound 21], the “effect on PCAF activity (in words)” value is recorded as “enhance the PCAF activity significantly”.

On to `CCCCCOc1ccc(CCc2cccc(O)c2C(=O)O)cc1` [compound 24], for which the “effect on PCAF activity (in words)” value is listed as “enhance the PCAF activity significantly”.

The target in another test is T1, Tip60. Briefly: Steady-state kinetic characterization of Tip60 inhibition.
Details: not given
It is filed as biochemical.
For the molecule `CCCCCCCc1ccc(CCc2cccc(O)c2C(=O)O)cc1` [compound 20], the “inhibition pattern with respect to Ac-CoA” value is “essentially competitive with respect to Ac-CoA”.

The test system of another test is HAT activity in HeLa nuclear extracts (histone H4 acetylation). Put plainly: ELISA acetyltransferase assay with HeLa nuclear extracts, histone H4 peptide. It is filed as biochemical.
Details: not given
The gist of the method:
(§1)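 HeLa nuclear extract (2.5 µg/mL final protein) acetylates biotinylated histone H3 (aa 1–21) or H4 (aa 2–24) peptide immobilised via streptavidin. Reaction runs 15 min, read by anti-acetyl-lysine ELISA. H3 tested at 50 µM against H4. Triplicates, scaled to no-inhibitor and no-enzyme controls.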
In general terms: An ELISA detects its analyte on a solid surface through an enzyme-linked reagent.
Turning to `CCCCCOc1ccc(CCc2cccc(O)c2C(=O)O)cc1C(C)O` (stereo not shown) [6d], the “potency on HeLa nuclear extracts compared to recombinant Tip60” value was “more potent on HeLa nuclear extracts than for the recombinant Tip60”.

Turning to `CCCCCCCc1ccc(CCc2cc(O)cc(O)c2C(=O)O)cc1` [compound 15], the “potency on HeLa nuclear extracts compared to recombinant Tip60” value is “more potent on HeLa nuclear extracts than for the recombinant Tip60”.

The same test, now with this note: 200 µM compound, histone H4.
For `CC(C)CCCC(C)CCOc1ccc(CCc2cccc(O)c2C(=O)O)cc1` (stereo not shown) [6a], the “inhibition of cellular HAT activity (HeLa nuclear extracts)” value (from here on “inhibition of cellular HAT activity”) is given as > 50%.

Take `CCCCCOc1ccc(CCc2cccc(O)c2C(=O)O)cc1C(C)=O` [6c]: the “inhibition of cellular HAT activity” value is > 50%.

For the molecule `CCCCCCCOc1ccc(CCc2cccc(O)c2C(=O)O)cc1C(C)=O` [6f], the “inhibition of cellular HAT activity” value is listed as > 50%.

Take `CCCCCCCCCCCCCCCc1cccc(O)c1C(=O)O` [16 (AA), 6-pentadecylsalicylic acid, reference compound]: the “inhibition of cellular HAT activity” value is given as > 50%.

In the case of `CCCCCCCCCCCCCC#Cc1ccccc1C(=O)OC` [compound 11], the “inhibition of cellular HAT activity” value is > 50%.

As for `CCCCCCCCCCCCCCCc1ccccc1C(=O)O` [compound 12], the “inhibition of cellular HAT activity” value is on record as > 50%.

Regarding `CCCCCCCCCCc1cccc(O)c1C(=O)O` [compound 17], the “inhibition of cellular HAT activity” value is > 50%.

With `CCCCCCCCCCCCCCCc1cc(O)cc(O)c1C(=O)O` [compound 18], the “inhibition of cellular HAT activity” value was > 50%.

Consider `CCCCCCCCCCc1cc(O)cc(O)c1C(=O)O` [compound 19], for which the “inhibition of cellular HAT activity” value was > 50%.

On to `CCCCCCCc1ccc(CCc2cccc(O)c2C(=O)O)cc1` [compound 20], for which the “inhibition of cellular HAT activity” value is listed as > 50%.

Turning to `CCCCCOc1ccc(/C=C\c2cccc(O)c2C(=O)O)cc1` [compound 21], the “inhibition of cellular HAT activity” value is on record as > 50%.

Take `CCCCCOc1ccc(CCc2cccc(O)c2C(=O)O)cc1` [compound 24]: the “inhibition of cellular HAT activity” value is given as > 50%.

On to `CCCCCCCCCCCCCCOc1ccc(CCc2cccc(O)c2C(=O)O)cc1` [compound 25], for which the “inhibition of cellular HAT activity” value is given as > 50%.

The same test, now with this note: histone H4 acetylation.
As for `COCCOc1ccc(CCc2cccc(O)c2C(=O)O)cc1` [6b], the “inhibition of HAT activity in HeLa nuclear extracts (in words)” value (from here on “inhibition of HAT activity … (in words)”) is reported as “strongly reduced HAT inhibitory potency; also recorded: poor inhibition”.

As for `CCCCCc1cccc(O)c1C(=O)O` [6h], the “inhibition of HAT activity … (in words)” value is “strongly reduced HAT inhibitory potency; also recorded: poor inhibition”.

`CCCCCOc1ccc(/C=C\c2cccc(O)c2C(=O)O)cc1` [compound 21]: the “inhibition of HAT activity … (in words)” value is on record as “high inhibitory activity”.

The next test concerns HAT activity in HeLa nuclear extracts (histone H3 acetylation).
Assay: not given
The conditions noted are these: 50 µM compound. The test is classed as biochemical. The gist of the method:
as §1
For `CCCCCCCCCCCCCCCc1cccc(O)c1C(=O)O` [16 (AA), 6-pentadecylsalicylic acid, reference compound], the “inhibitory potency on histone H3 acetylation compared to histone H4 acetylation” value is listed as “almost equal potency for both histones”.

Regarding `CCCCCCCCCCc1cccc(O)c1C(=O)O` [compound 17], the “inhibitory potency on histone H3 acetylation compared to histone H4 acetylation” value is on record as “almost equal potency for both histones”.

In the case of `CCCCCOc1ccc(/C=C\c2cccc(O)c2C(=O)O)cc1` [compound 21], the “inhibitory potency on histone H3 acetylation compared to histone H4 acetylation” value is reported as “opposite”.

Regarding `CCCCCOc1ccc(CCc2cccc(O)c2C(=O)O)cc1` [compound 24], the “inhibitory potency on histone H3 acetylation compared to histone H4 acetylation” value is “opposite”.

For `CCCCCCCCCCCCCCOc1ccc(CCc2cccc(O)c2C(=O)O)cc1` [compound 25], the “inhibitory potency on histone H3 acetylation compared to histone H4 acetylation” value was “opposite”.

For a further test, the system named is HAT activity of nuclear extracts of brain tissue samples.
Assay: not given
The test is classed as biochemical, rats. Conditions: 30 µM inhibitor, histone H3 as acetyl acceptor. The gist of the method:
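Nuclear extracts come from tissue of different brain regions, at 40 µg/mL protein, standardised by protein content. Biotinylated histone H3 peptide (aa 1–21) is streptavidin-immobilised as acceptor. Buffer: 50 mM HEPES pH 7.4 with Triton X-100, EDTA, BSA and DTT. Inhibitor at 30 µM, 15 min reaction, anti-acetyl-lysine ELISA. Triplicates for each of two animals, blanks subtracted.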
`CCCCCCCc1ccc(CCc2cccc(O)c2C(=O)O)cc1` [compound 20]: the “inhibition of HAT activity of nuclear extracts of different brain regions” value is recorded as “equal potency to AA”.

The subject of the next test is p300.
Assay: not given
Conditions: read-out: IC50 p300; estimated by Kundu et al. ref 7; cited from earlier work.
As to `CCCCCCCCCCCCCCCc1cccc(O)c1C(=O)O` [16 (AA), 6-pentadecylsalicylic acid, reference compound], the IC50 (commonly the midpoint of a concentration-inhibition curve) was 8.5 µM.

The subject of another test is PCAF.
Assay: not given
Conditions: read-out: IC50 PCAF; estimated by Kundu et al. ref 7; cited from earlier work.
Turning to `CCCCCCCCCCCCCCCc1cccc(O)c1C(=O)O` [16 (AA), 6-pentadecylsalicylic acid, reference compound], the IC50 is 5 µM.

In another test the test system is p300.
Assay: not given
The conditions noted are these: read-out: IC50 p300; Souto et al. ref 11; cited from earlier work.
As for `CCCCCCCCCCCCCCCc1cccc(O)c1C(=O)O` [16 (AA), 6-pentadecylsalicylic acid, reference compound], the half-maximal inhibitory concentration (IC50) was 50 to 100 µM.

Another test has as its system PCAF.
Assay: not given
Conditions: read-out: IC50 PCAF; previous characterization with a different assay ref 12; cited from earlier work.
On to `CCCCCCCCCCCCCCCc1cccc(O)c1C(=O)O` [16 (AA), 6-pentadecylsalicylic acid, reference compound], for which the IC50 is ~1 mM.

In another test the test system is HEP G2 cells.
Assay: not given
Conditions: HEP G2 cells ref 12; cited from earlier work.
Consider `CCCCCOc1ccc(/C=C\c2cccc(O)c2C(=O)O)cc1` [compound 21], for which the “inhibition of histone acetylation in HEP G2 cells compared to 16 (AA)” value was “more potent inhibitor of histone acetylation than 16 (AA)”.
